{"data": "Measurements pooled from the literature", "target": "Dual specificity tyrosine-phosphorylation-regulated kinase 2 (DYRK2, Homo sapiens, UniProt Q92630)", "read-out": "enzyme activity", "action": "inhibitor", "Residues used in one study (Q92630 1-601)": "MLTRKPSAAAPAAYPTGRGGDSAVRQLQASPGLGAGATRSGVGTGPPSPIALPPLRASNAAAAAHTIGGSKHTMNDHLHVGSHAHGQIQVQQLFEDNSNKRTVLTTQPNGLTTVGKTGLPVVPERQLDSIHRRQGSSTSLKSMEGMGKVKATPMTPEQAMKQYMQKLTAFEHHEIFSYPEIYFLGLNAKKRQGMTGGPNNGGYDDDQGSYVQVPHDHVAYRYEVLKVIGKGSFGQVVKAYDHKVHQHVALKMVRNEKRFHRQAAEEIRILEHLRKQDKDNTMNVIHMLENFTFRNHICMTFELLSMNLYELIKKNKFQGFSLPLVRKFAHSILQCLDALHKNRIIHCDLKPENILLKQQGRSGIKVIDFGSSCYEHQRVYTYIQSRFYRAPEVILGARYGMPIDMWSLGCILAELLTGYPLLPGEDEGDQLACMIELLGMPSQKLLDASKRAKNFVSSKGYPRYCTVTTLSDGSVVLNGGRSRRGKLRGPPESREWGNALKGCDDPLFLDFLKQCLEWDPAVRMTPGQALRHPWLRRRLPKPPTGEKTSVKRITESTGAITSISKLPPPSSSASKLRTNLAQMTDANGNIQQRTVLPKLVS", "note": "Compare with care: the assays were run in different laboratories."}
{"SMILES": "N#Cc1cccc(Nc2nc3cc(C(=O)O)ccc3c3cnccc23)c1", "assay": "radiometric", "conditions": "1 µM", "remaining activity": "11%"}
{"SMILES": "CC(C)(C)C(=O)c1sc(NC2CCCCC2)nc1N", "conditions": "10 µM", "remaining activity": "90%"}
{"SMILES": "COc1cc(Nc2cnc(C#N)c(O[C@H](C)CN(C)C)n2)ncc1-c1cnn(C)c1", "assay": "radiometric", "conditions": "1 µM", "remaining activity": "100%"}
{"SMILES": "Cc1cnc(NC2CCOCC2)nc1-n1cnc(C(=O)NC(CN)c2cc(F)cc(Cl)c2)c1 (stereo not drawn)", "assay": "radiometric", "conditions": "1 µM", "remaining activity": "30%"}
{"SMILES": "O=C(O)c1ccc2c(c1)nc(Nc1ccccc1)c1ccncc12", "assay": "radiometric", "conditions": "1 µM", "remaining activity": "45%"}
{"SMILES": "CC(C)(C)c1nc2c(s1)c1nc(N)ncc1c1ccc(NS(=O)(=O)c3c(F)cccc3F)c(F)c12", "assay": "radiometric", "conditions": "1 µM", "remaining activity": "94%"}
{"SMILES": "CCN(CC)c1ccc(C2=NNC(=O)CC2C)cc1[N+](=O)[O-] (stereo not drawn)", "conditions": "10 µM", "remaining activity": "100%"}
{"SMILES": "O=C(O)c1ccc2c(c1)nc(NCCc1ccccc1)c1ccncc12", "assay": "radiometric", "conditions": "1 µM", "remaining activity": "9%"}
{"SMILES": "Oc1cccc(-c2nc(N3CCOCC3)c3oc4ncccc4c3n2)c1", "conditions": "10 µM", "remaining activity": "83%"}
{"SMILES": "O=C(Nc1cnn(-c2csc(C(=O)NC3COC3)c2)c1)Nc1ccccc1Cl", "conditions": "5 µM", "remaining activity": "88.2%"}
{"SMILES": "O=C(O)c1ccc2c(c1)nc(NCCc1cccc(F)c1)c1ccncc12", "assay": "radiometric", "conditions": "1 µM", "remaining activity": "17%"}
{"SMILES": "FC(F)c1nc2ccccc2n1-c1nc(N2CCOCC2)nc(N2CCOCC2)n1", "conditions": "10 µM", "remaining activity": "93%"}
